A short description of series [1]: Plasma concentration in Sprague-Dawley rat at 5 mg/kg, po after 4 hrs by LC-MS/MS analysis. In kind it is ADME, organism-based. Set-up: dose 5 mg/kg, route oral. The essentials:
(§1)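 Male Sprague-Dawley rats fitted with jugular catheters, fed, three per compound, dosed orally at 5 mg/kg. Vehicle was 1% CMC/0.2% Tween80 in water, or 80% PEG 400/20% pH 2 30 mM citric acid, depending on compound. Serial heparinized blood taken at 1, 2, 4 and 6 h. Plasma proteins precipitated with acetonitrile; compound quantified by LC/MS/MS in MRM mode.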

The nature of series [2]: Plasma concentration in Sprague-Dawley rat at 5 mg/kg, po after 1 hr by LC-MS/MS analysis. The format is ADME, organism-based. Set-up: dose 5 mg/kg, route oral. The essentials:
as §1

Series [3] can be described thus: Aqueous solubility at pH 7.4. In kind it is physicochemical.
Series [4] is described as follows: Plasma concentration in Sprague-Dawley rat at 5 mg/kg, po after 2 hrs by LC-MS/MS analysis. In kind it is ADME, organism-based. Set-up: dose 5 mg/kg, route oral. The essentials: as §1

`CS(=O)(=O)c1ccc(C(CCNC(=O)c2ccc(C#N)cc2)c2ccc(F)cc2)cc1` (stereo not given): in series [1], the concentration at 4 h is 3600 nM.

The term solubility denotes the dissolved amount per volume that the medium holds. A higher solubility goes with a readily soluble substance. `O=C(NCCC(c1ccc(F)cc1)c1ccc(F)cc1)c1ccc(OCC(F)(F)F)nc1` displayed a concentration at 1 h in series [2] of 300 nM. In series [3], this compound registered a solubility of under 0.1 µg/mL. In series [4], this compound returned a concentration at 2 h of 200 nM. This compound also showed a concentration at 4 h in series [1] of 100 nM.

The values above are taken from ChEMBL document CHEMBL1153540, “Structure-based optimization of arylamides as inhibitors of soluble epoxide hydrolase” (J Med Chem, 2009).
